TRPML3 ag: agonists of human TRPML3 channel; Q8TDD5; HEK293 TRPML3-YFP, Fluo-8 calcium fluorescence; 100% = the carbachol control signal; activation, % at 3 µM; hit rate 0.29% among 220,000;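 active = activation above its plate's cutoff, the mean activation of the plate's test wells plus 3 SD, cut at about 12% in these data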;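 also: 0% = DMSO only wells and 100% = carbachol wells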
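Test system: HEK293 cells stably carrying human TRPML3-YFP; Doses: single dose, 3 µM final nominal compound, 0.3% DMSO final; Schedule: dye loading 1 h 37 °C then 30 min ambient, 125 s read; Technique: Fluo-8 calcium fluorescence; Benchmarks: high control carbachol 87 µM, low control DMSO.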
TRPN1 ag: agonists of zebrafish TRPN1 channel. HEK293 zebrafish TRPN1-YFP, Fluo-8 calcium fluorescence; 100% = response to 87 µM carbachol. activation, % at 3 µM. hit rate 0.18% among 220,000. AID 1424;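 active = activation above its plate's cutoff, the mean activation of test wells on that plate plus 3 SD, cut at about 19% in these data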;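 also: 0% = DMSO alone and 100% = 87 µM carbachol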
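Material: zebrafish TRPN1-YFP in HEK293 cells; Doses: single test compound dose, 3 µM nominal, 0.3% DMSO; Timing: dye loading 1 h at 37 °C, then 30 min room temperature; Technique: intracellular calcium fluorescence with Fluo-8; Benchmarks: high carbachol 87 µM, low DMSO alone.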
GPR7 antagonist: blocks human GPR7 receptor signaling; GPR7-expressing cells, fluorescence antagonist assay; AID 1861; hit rate 1.1% among 290,000; inhibition, % at 4.4 µM; in the data active = inhibition above about 16%, passing the limit was not always enough;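 also: cells stimulated with the agonist NPW; 0% = agonist with vehicle and 100% = vehicle without agonist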
Target sequence (P48145 whole entry, looked up): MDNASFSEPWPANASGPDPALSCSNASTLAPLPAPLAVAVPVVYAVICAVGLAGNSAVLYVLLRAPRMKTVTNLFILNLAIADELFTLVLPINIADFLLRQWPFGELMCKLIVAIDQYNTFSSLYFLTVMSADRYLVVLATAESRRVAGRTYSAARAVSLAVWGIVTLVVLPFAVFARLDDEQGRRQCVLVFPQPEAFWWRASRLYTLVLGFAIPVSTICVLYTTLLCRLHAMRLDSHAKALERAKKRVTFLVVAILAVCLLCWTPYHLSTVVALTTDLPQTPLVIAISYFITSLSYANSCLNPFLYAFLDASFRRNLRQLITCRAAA
CRFR2-BP antag: antagonists of CRF-binding protein/CRF-R2 receptor complex; hit rate 0.59% among 350,000; inhibition, % at 11.8 µM; HEK293 CRF-R2/CRF-BP, CRF-induced calcium fluorescence; AID 588475;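 active = inhibition of the ligand-induced calcium signal above about 50% at the single tested concentration, limit read from the data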
CRFR2-BP ag: agonists of human CRF-binding protein/CRF-R2 receptor complex; activation, % at 13.2 µM; HEK293 CRF-R2/CRF-BP, calcium dye fluorescence (FLIPR); percent of saturating CRF peptide response; hit rate 0.46% among 350,000; AID 588473;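 active = activation of at least 50%, plus an integration ratio under a set limit after plate pattern correction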;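 also: plate controls were neutral control wells without compound for no effect and CRF at EC100 for full effect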
An asterisk follows results filed as active; . = no result given. The list is not random: actives were taken first. Their share in the collection is about 2%.

SMILES	TRPML3 ag	TRPN1 ag	GPR7 antagonist	CRFR2-BP antag	CRFR2-BP ag
COc1cc2c(C#Cc3cccnc3)c(-c3ccsc3)oc(=O)c2cc1OC	.	.	.	5.2	-0.3
COc1cccc(-c2ccc(NC(=O)C3CCCN(Cc4cnn(C(C)C)c4)C3)cc2)c1 (configuration not stated)	.	.	20.2*	-9.1	6.7
O=C(NC1CCCCC1)c1cccc2c1C(=O)c1ccc(N3CCC(Cc4ccccc4)CC3)cc1S2(=O)=O	.	.	.	-31.6	58.4*
Cc1ccccc1C(=O)NNC(=S)NC(=O)COc1ccccc1	0.3	-0.4	9.7	11.3	129.1*
COC(=O)c1cccc(NC(=O)Nc2ccc(Cl)c(Cl)c2)c1	6.6	19.5*	23.9	4.2	28.2
CN1CCc2c(sc(/N=C/c3cccs3)c2C(N)=O)C1	1.1	3.2	-7.7	-8.6	59.6*
CC(C)c1cc(-c2cc(C(=O)NCc3ccccc3)on2)nc(NCC2CC2)n1	.	.	.	-39.8	96.0*
Cc1c(C(=O)NCc2ccccn2)sc2nc(-c3ccc(F)cc3)cn12	1.7	2.1	-13.5	-18.6	1.7
O=c1cc(CN2CCN(Cc3ccccc3)CC2)c2cc(O)ccc2o1	.	.	9.8	84.6*	-0.2
Cc1cc(/C=C2/C(=O)N(C)C(=S)N2C)ccc1N1CCCC1	4.0	7.4	-11.8	-136.4	80.8*
COc1ccccc1NC(=O)Cc1ccsc1	.	.	-12.2	3.0	-0.4
COc1ccccc1Nc1nc(N)nc(CSC(=S)N2CC(C)CC(C)C2)n1 (configuration not stated)	0.2	-1.7	-9.5	53.0*	0.3
COc1ccc(C(=O)Nc2cc(C(C)=O)c(/C=C/N(C)C)oc2=O)cc1	0.6	1.6	-5.6	-177.9	155.3*
S=C(NCCc1ccccc1)NCCc1ccccc1	-0.1	-0.5	6.1	2.8	-1.5
Cc1cccc(N2C(=O)C(O)=C(C(=O)c3cccs3)C2c2ccc(F)cc2)n1 (configuration not stated)	-0.4	0.0	-2.5	18.0	-0.3
CCOc1cc(C)c(C(C)C)cc1S(=O)(=O)n1cnc(C)c1	1.2	-2.5	4.3	-49.2	104.0*
COC(=O)[C@]1(C)N[C@H](CN(C)C(=O)Nc2ccc(Cl)cc2)[C@@H]2C(=O)N(C)C(=O)[C@@H]21	.	.	.	13.5	0.4
CCOC(=O)C1=C(O)/C(=C/c2ccc(-c3ccccc3C(=O)O)o2)SC1=Nc1ccc(C)cc1	.	.	.	-26.1	42.9
CC(=O)c1c(N2CCCCC2)nc(=S)n(Cc2ccccc2)c1C	0.1	-0.2	2.6	107.7*	0.1
COc1cc2c(cc1OC)C(c1cccc(Br)c1)NC(=O)C2 (configuration not stated)	.	.	-9.1	1.4	-1.9
CCOC(=O)N1CCN(Cc2nc3cc(NC(=O)c4ccco4)ccc3n2C)CC1	.	.	0.2	22.6	-0.6
CCOC(=O)c1c(-c2ccc(C)cc2)csc1NC(=O)/C(C#N)=C/c1ccc(O)c(OC)c1	1.4	2.4	0.1	-189.7	194.9*
N=c1n(CCN2CCCC2)c2ccccc2n1CC(O)c1ccco1 (configuration not stated)	-0.1	-0.5	-11.2	16.7	0.2
CC(C)(C)c1cc(C(=S)N2CCCC2)cc(C(C)(C)C)c1O	.	.	-21.0	-5.2	0.0
COc1ccc(OC)c(C(=O)Cn2nnc3ccccc3c2=O)c1	0.6	-0.3	-6.5	-19.4	1.3
SMILES	TRPML3 ag	TRPN1 ag	GPR7 antagonist	CRFR2-BP antag	CRFR2-BP ag
COc1ccccc1C(=O)Oc1ccc2c(c1)O/C(=C\c1ccncc1)C2=O	4.5	5.1	-5.2	-60.2	124.2*
CCOC(=O)C1C(=O)C=C(c2ccc(C)cc2)CC1c1ccccc1 (configuration not stated)	1.1	-1.8	-5.0	22.4	1.4
CC(C)(C)C(=O)NC(=S)NNC(=O)c1ccc(-c2ccccc2)cc1	116.7*	197.4*	103.1*	-107.4	163.2*
Cc1ccc2c(cnn2C(=O)CCC(=O)N2CCCCC2)c1	.	.	-11.3	70.9*	-2.1
O=C(COC(=O)C1CC(=O)N(Cc2ccco2)C1)c1ccc(OC(=O)c2ccco2)cc1 (configuration not stated)	0.2	0.7	14.2	81.9*	3.2
CCOC(=O)Nc1cc2c(c(N)n1)N=C(c1ccccc1)CN2	.	.	.	-80.4	64.6*
CC(C)c1nnc(N2C(=O)C(O)=C(C(=O)c3cccs3)C2c2ccccc2)s1 (configuration not stated)	114.4*	182.7*	-3.5	-217.5	195.8*
Cc1cccc(-c2nnc(C(C)Nc3cccc(C(=O)NC4CC4)c3)o2)c1 (configuration not stated)	.	.	.	-9.5	-1.1
O=C(C1CCCC1)N1CCCC(Nc2ccc(F)cc2)C1 (configuration not stated)	.	.	-6.8	-77.9	117.5*
CCC(=O)Nc1cc(Cl)ccc1N1CCN(C(=O)CC)CC1	-0.5	-0.2	-6.6	81.3*	-0.8
CCCC(=O)Nc1ccc(-c2nc3ncccc3o2)cc1	.	.	-13.1	0.2	4.1
CCOc1ccc(CCNC(=O)C2CCCN(c3ncnc4c3nc3n4CCCCC3)C2)cc1 (configuration not stated)	.	.	-8.6	114.8*	-1.6
Cc1ccc(C2=NN(C(=O)CSc3nnnn3C)C(c3ccco3)C2)cc1 (configuration not stated)	.	.	.	11.3	-3.6
Cc1ccc([N+](=O)[O-])cc1S(=O)(=O)Nc1cccc(S(=O)(=O)Nc2ccccc2C(=O)O)c1	.	.	.	18.5	0.8
O=C(CN1C(=O)NC2(CCCc3ccccc32)C1=O)c1ccc(F)cc1 (configuration not stated)	.	.	.	-9.9	0.1
COc1ccc2c(c1)/C(=C/c1cc(OC)c(OC)c(OC)c1)C(=O)N2	.	.	.	106.1*	-2.6
CCN(CC)c1ccc(C(=O)NNC(=O)c2cccn2C)cc1	.	.	.	4.8	-1.3
O=C(CNS(=O)(=O)c1cccs1)NCCc1ccc(Cl)cc1	.	.	-3.6	56.2*	-2.1
CC(C)(C)OC(=O)N1CCCC(C(=O)Nc2ccc(C(=O)N3CCCC3)cc2)C1 (configuration not stated)	.	.	.	-1.6	-0.6
Cc1ccsc1CNCc1cc(Cl)ccc1O	.	.	.	-24.6	-1.6
Cn1cccc1CN1CCC[C@]2(N[C@H](c3ccccc3)[C@@H]3C(=O)N(Cc4ccccc4)C(=O)[C@@H]32)C1=O	.	.	.	4.7	-0.5
COc1ccc(-c2ccc(=O)n(Cc3cccc([N+](=O)[O-])c3)n2)cc1	0.6	0.8	39.2*	7.5	-0.8
CCC1CCCCN1CC(=O)c1c(C)[nH]c2ccccc12 (configuration not stated)	0.3	0.7	-8.2	47.7	106.6*
Cc1ccc(C(=O)N/C(=C\c2ccc(-c3cccc([N+](=O)[O-])c3)o2)C(=O)NC(C)(C)C)cc1	-0.6	-1.3	-10.0	0.6	0.5
COc1ccc(NC(=O)C(c2cc3c(cc2[N+](=O)[O-])OCO3)N(C)c2ccccc2)cc1 (configuration not stated)	-0.6	-2.5	-4.1	-241.2	90.3*
O=C(NCc1ccccn1)c1cc(S(=O)(=O)N2CCCCC2)ccc1Cl	.	.	.	-7.5	2.4
CCCCN(c1ccc(C(=O)OC)cc1)S(=O)(=O)c1ccccc1	3.6	-2.6	-3.1	62.8*	-1.3
O=C(c1cccc(Cl)c1)N1CCC2CC1c1cc(N3CCOCC3)ccc12 (configuration not stated)	.	.	.	-3.8	-1.8

Screening results: PubChem, several laboratories
